Reference: ChEMBL document CHEMBL1250445, “Fluorogenic probes for monitoring peptide binding to class II MHC proteins in living cells” (Nat Chem Biol, 2007)
Calls of active or inactive are those of the source. The rule behind the calls is not given here. *1 amine or outer side, *2 acyl side, *3 side chain or, on linkers, in order; H or OH if unused. Where a SMILES comes first, the peptide text is derived from it. [ ]: non-standard residue; d: D form. The star is where a group is joined. X1 = CN(C)c1ccc2c(c1)C(=O)N(C[C@H](N[*:1])C(=O)[*:2])C2=O; X2 = CN(C)c1ccc2cc(C(=O)O)c(C(=O)*)cc2c1; X3 = CN(C)c1ccc(CC(=O)*)c(C(=O)O)c1; Dap = NC[C@H](N)C(=O)O

What was measured:
Type in all cases: cell-based
[1] = biological target: HLA class II histocompatibility antigen, DRB1-15 beta chain (Homo sapiens) (UniProt P01911); test: Binding affinity to recombinant soluble HLA-DR1 expressed in […] assessed as fluorescence lifetime by fluorescence lifetime imaging microscopy
[2] = biological target: T1, HLA class II histocompatibility antigen, DRB1-15 beta chain (Homo sapiens, UniProt P01903+P01911, A100R/D57E/F55L/F60I/F76Y/I96L/L162R/M171V/P40L/Q125E/R42F/V115G/Y59C); test: Displacement of biotin-HA from recombinant soluble HLA-DR1 expressed in […] at acidic pH by ELISA
[3] = biological target: T1, HLA class II histocompatibility antigen, DRB1-15 beta chain; test: Displacement of biotin-HA from recombinant soluble HLA-DR1 expressed in […] by ELISA
[4] = biological target: HLA class II histocompatibility antigen, DRB1-15 beta chain (Homo sapiens) (UniProt P01911); test: Binding affinity to recombinant soluble HLA-DR1 expressed in human T2 cells assessed as increase in fluorescence lifetime at 1 uM by fluorescence lifetime imaging microscopy
[5] = biological target: HLA class II histocompatibility antigen, DRB1-15 beta chain (Homo sapiens) (UniProt P01911); test: Binding affinity to recombinant soluble HLA-DR1 expressed in […] assessed as relative fluorescence intensity by fluorescence spectral assay
[6] = biological target: HLA class II histocompatibility antigen, DRB1-15 beta chain (Homo sapiens) (UniProt P01911); test: Activation of HLA-DR1 positive B cells assessed as IL2 secretion
Outline: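 HLA-DR1-positive B cells were pulsed with peptide and used as antigen-presenting cells for the HLA-DR1-restricted, HA-specific HA1.7 T cell hybridoma. Activation was read as IL-2 secretion in a thymidine incorporation bioassay, in c.p.m. Triplicate measurements, with SD shown.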

Row | Time [1] [nanoseconds] | IC50 [2] [nM] | IC50 [3] [nM] | Activity [5] [cps/nM] | SMILES | also measured
1 | – | 28 | – | – | CSCC[C@H](NC(=O)[C@H](CO)NC(=O)[C@H](CCCN=C(N)N)NC(=O)[C@H](CNC(=O)Cc1ccc(N(C)C)cc1C(=O)O)NC(C)=O)C(=O)N[C@@H](C)C(=O)N[C@@H](C)C(=O)N[C@@H](C)C(=O)N[C@@H](C)C(=O)N[C@@H](CC(C)C)C(=O)O (Ac-[Dap](X3)RSMAAAAL-OH) | –
2 | – | 27 | – | – | CSCC[C@H](NC(=O)[C@H](CO)NC(=O)[C@H](CCCNC(=N)N)NC(=O)[C@H](CNC(=O)c1cc2cc(N(C)C)ccc2cc1C(=O)O)NC(C)=O)C(=O)N[C@@H](C)C(=O)N[C@@H](C)C(=O)N[C@@H](C)C(=O)N[C@@H](C)C(=O)N[C@@H](CC(C)C)C(=O)O (Ac-[Dap](X2)RSMAAAAL-OH) | –

The remaining lines, values behind:

Row | SMILES | Time [1] [nanoseconds] | IC50 [2] [nM] | IC50 [3] [nM] | Activity [5] [cps/nM] | also measured
3 | CSCC[C@H](NC(=O)[C@H](CO)NC(=O)[C@H](CCCNC(=N)N)NC(=O)[C@@H](N)CN1C(=O)c2ccc(N(C)C)cc2C1=O)C(=O)N[C@@H](C)C(=O)N[C@@H](C)C(=O)N[C@@H](C)C(=O)N[C@@H](C)C(=O)N[C@@H](CC(C)C)C(=O)O (H-[X1]RSMAAAAL-OH) | 0.82 | 4 | 4 | 599 | Activity [4]: Active
4 | CC(C)C[C@H](NC(=O)[C@H](CCCCN)NC(=O)[C@H](CC(C)C)NC(=O)[C@@H](NC(=O)[C@H](CC(N)=O)NC(=O)[C@H](CCC(N)=O)NC(=O)[C@H](CCCCN)NC(=O)[C@@H](NC(=O)[C@H](Cc1ccc(O)cc1)NC(=O)[C@H](CCCCN)NC(=O)[C@@H]1CCCN1C(=O)[C@@H](N)CN1C(=O)c2ccc(N(C)C)cc2C1=O)C(C)C)[C@@H](C)O)C(=O)N[C@@H](C)C(=O)N[C@H](C(=O)O)[C@@H](C)O | 0.6 | – | – | 578 | Activity [6]: Active
5 | C[C@@H](O)[C@H](NC(=O)[C@H](CCC(=O)O)NC(=O)[C@@H](N)CN1C(=O)c2ccc(N(C)C)cc2C1=O)C(=O)N[C@@H](CC(=O)O)C(=O)N[C@@H](CCCCN)C(=O)N[C@@H](CC(=O)O)C(=O)N[C@@H](CCCCN)C(=O)N[C@@H](CO)C(=O)N[C@@H](CCCN=C(N)N)C(=O)O (H-[X1]ETDKDKSR-OH) | – | – | > 10000 | – | –
6 | CN(C)c1ccc2c(c1)C(=O)N(C[C@H](NC(=O)OCC1c3ccccc3-c3ccccc31)C(=O)O)C2=O | – | – | > 1000 | – | –
